Experimental data as given in PMC5008178 (Molecular Microbiology, 2015).
Like-named read-outs stand apart in the source and are kept apart here. Blank lines part the entries; values can stand above or below the compound they belong to.

Columns and labels:
[1] = tested on: chemotaxis pathway in E. coli; assay: microbe, parasite or virus in culture; assay type: cell-based, Escherichia coli; settings: for repellent response in wild type, in words: wild-type E. coli cells, tested up to 1 mM where no response; for EC50: Escherichia coli
Tar = Tar (Escherichia coli, UniProt P07017); assay: FRET response in receptorless cells expressing Tar as sole receptor; assay type: cell-based; settings: Tar-only cells; for response mediated by Tar, in words: sub-millimolar range
How it was run: (§1)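 Receptorless E. coli VS181 [Δ(cheY cheZ) Δ(tar tsr tap trg aer)] carries the CheY‑YFP/CheZ‑CFP pair (pVS88) and a plasmid with the single receptor. Cells are grown in TB at 34°C, 275 r.p.m., with inducers, and harvested at OD600 0.6. Buffer‑adapted cells get step addition and then removal of amino acid. YFP/CFP ratio (kinase activity) is read by fluorescence microscopy.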

[2] = tested on: chemotaxis pathway in B. subtilis; assay: microbe, parasite or virus in culture; assay type: cell-based, Bacillus subtilis; settings: for EC50: read-out: EC50 of attractant FRET response
Tsr = Tsr (Escherichia coli, UniProt P02942); assay: FRET response in receptorless cells expressing Tsr as sole receptor; assay type: cell-based; settings: for response mediated by Tsr, in words: Tsr-only cells, sub-millimolar range
How it was run: as §1

E. coli = assay: Growth inhibition by individual amino acids in M9 glucose medium; assay type: cell-based, Escherichia coli; settings: 1 mM amino acid, M9 minimal glucose medium, culture density after 8 h
How it was run: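 Cells grown in modified M9 (47 mM Na2HPO4, 22 mM KH2PO4, 8 mM NaCl, 2 mM MgSO4, 100 μM CaCl2) with glucose as carbon source. A single L‑amino acid (1 mM final) was added at the start; 37°C, 120 r.p.m. OD600 read after 8 h and normalised to a control culture without added amino acid.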

[3] = read-out: EC50 of repellent response
[4] = read-out: EC50 of attractant FRET response

Sequence of Tar (P07017 whole entry): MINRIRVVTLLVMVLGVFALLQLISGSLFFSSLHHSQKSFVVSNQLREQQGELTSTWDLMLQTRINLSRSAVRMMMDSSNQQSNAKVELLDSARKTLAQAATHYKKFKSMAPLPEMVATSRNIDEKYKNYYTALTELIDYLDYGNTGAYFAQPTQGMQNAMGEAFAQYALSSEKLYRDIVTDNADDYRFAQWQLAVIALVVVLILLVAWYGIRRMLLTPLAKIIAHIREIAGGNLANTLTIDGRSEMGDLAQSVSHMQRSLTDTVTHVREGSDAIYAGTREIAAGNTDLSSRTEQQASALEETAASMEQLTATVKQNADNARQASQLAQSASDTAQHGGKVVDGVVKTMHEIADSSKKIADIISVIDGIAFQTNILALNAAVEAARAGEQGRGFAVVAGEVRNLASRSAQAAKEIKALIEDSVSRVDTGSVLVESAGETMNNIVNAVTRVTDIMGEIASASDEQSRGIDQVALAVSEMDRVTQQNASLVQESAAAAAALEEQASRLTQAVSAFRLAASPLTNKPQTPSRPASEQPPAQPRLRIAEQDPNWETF
Sequence of Tar (P0A964 whole entry partner): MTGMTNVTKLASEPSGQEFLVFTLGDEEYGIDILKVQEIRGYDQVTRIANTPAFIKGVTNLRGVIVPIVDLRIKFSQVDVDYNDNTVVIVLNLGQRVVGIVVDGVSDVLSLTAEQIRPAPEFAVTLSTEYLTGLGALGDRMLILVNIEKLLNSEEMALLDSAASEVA
Sequence of Tar (P07363 whole entry partner): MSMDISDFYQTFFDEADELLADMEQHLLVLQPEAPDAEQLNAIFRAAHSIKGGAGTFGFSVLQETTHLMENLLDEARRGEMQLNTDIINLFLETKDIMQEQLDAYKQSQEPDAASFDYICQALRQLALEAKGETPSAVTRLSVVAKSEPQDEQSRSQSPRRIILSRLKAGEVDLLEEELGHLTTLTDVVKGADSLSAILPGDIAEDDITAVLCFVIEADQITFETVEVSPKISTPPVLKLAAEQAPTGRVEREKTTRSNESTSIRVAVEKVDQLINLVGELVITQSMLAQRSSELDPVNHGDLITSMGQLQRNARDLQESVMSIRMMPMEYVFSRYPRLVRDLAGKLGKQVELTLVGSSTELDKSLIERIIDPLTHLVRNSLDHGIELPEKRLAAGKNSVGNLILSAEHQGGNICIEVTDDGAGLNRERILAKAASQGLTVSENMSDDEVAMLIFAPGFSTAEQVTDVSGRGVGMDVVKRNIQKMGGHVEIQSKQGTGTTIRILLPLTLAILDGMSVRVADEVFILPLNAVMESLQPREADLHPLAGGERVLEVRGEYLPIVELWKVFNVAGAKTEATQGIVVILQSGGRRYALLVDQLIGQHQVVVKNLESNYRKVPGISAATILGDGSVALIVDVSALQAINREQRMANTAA
Sequence of Tsr (P02942 whole entry): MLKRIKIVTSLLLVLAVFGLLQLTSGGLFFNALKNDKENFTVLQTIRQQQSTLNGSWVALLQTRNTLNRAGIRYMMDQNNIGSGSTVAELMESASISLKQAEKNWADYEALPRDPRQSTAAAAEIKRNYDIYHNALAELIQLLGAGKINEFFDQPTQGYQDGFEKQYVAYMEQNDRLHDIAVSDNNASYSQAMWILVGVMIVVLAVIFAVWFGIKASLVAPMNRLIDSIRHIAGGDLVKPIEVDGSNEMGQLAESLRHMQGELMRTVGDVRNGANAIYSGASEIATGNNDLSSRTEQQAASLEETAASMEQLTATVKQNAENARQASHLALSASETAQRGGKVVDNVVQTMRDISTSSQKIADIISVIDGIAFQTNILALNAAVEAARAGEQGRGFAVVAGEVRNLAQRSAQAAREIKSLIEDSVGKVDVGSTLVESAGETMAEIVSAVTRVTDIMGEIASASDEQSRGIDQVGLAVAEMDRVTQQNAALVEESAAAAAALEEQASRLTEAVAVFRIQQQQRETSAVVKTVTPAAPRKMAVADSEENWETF
Sequence of Tsr (P0A964 whole entry partner): as the sequence (P0A964 whole entry partner) above
Sequence of Tsr (P07363 whole entry partner): as the sequence (P07363 whole entry partner) above

response mediated by Tar, in words (Tar): attractant responses
SMILES: CSCC[C@H](N)C(=O)O [Methionine]
attractant response in words [1]: weak attractant responses

EC50 ([2]; B. subtilis): > 1000 µM | repellent response in Tsr-only cells, in words (Tsr): weak repellent responses | response mediated by Tar, in words (Tar): attractant responses
SMILES: N[C@@H](CCC(=O)O)C(=O)O [Glutamate]
repellent response in wild type, in words [1]: no obvious repellent response

EC50 ([2]; Bacillus subtilis): < 1 µM | response mediated by Tsr, in words (Tsr): attractant responses | response mediated by Tar, in words (Tar): attractant responses
SMILES: NC(=O)C[C@H](N)C(=O)O [Aparagine, Asparagine]

EC50 [1, 3]: 100 to 3000 µM
SMILES: N[C@@H](Cc1c[nH]c2ccccc12)C(=O)O [Tryptophan]
FRET response in words ([2]; B. subtilis): lesser maximal activation | repellent response in wild type, in words [1]: clear repellent responses

SMILES: N[C@@H](Cc1ccc(O)cc1)C(=O)O [Tyrosine]
FRET response in words ([2]; B. subtilis): lesser maximal activation

response mediated by Tsr, in words (Tsr): attractant responses | response mediated by Tar, in words (Tar): attractant responses
SMILES: C[C@H](N)C(=O)O [Alanine]

EC50 [1, 3]: 100 to 3000 µM
SMILES: CC(C)C[C@H](N)C(=O)O [Leucine]
growth inhibition (E. coli): significant growth inhibition | repellent response in wild type, in words [1]: clear repellent responses

EC50 [1, 3]: 100 to 3000 µM
SMILES: CC(C)[C@H](N)C(=O)O [Valine]
growth inhibition (E. coli): significant growth inhibition | repellent response in wild type, in words [1]: clear repellent responses

EC50 ([2]; Bacillus subtilis): < 1 µM | response mediated by Tsr, in words (Tsr): attractant responses | EC50 [1, 4]: < 10 µM | response mediated by Tar, in words (Tar): attractant responses
SMILES: N[C@@H](CS)C(=O)O [Cysteine]
growth inhibition (E. coli): significant growth inhibition

SMILES: N=C(N)NCCC[C@H](N)C(=O)O [Arginine]
FRET response in words ([2]; B. subtilis): did not elicit clear responses

repellent response in Tsr-only cells, in words (Tsr): weak repellent responses
SMILES: NC(=O)CC[C@H](N)C(=O)O [Glutamine]
repellent response in wild type, in words [1]: no obvious repellent response

EC50 ([2]; Bacillus subtilis): < 1 µM
SMILES: O=C(O)[C@@H]1CCCN1 [Proline]

EC50 [1, 3]: 100 to 3000 µM
SMILES: CC[C@H](C)[C@H](N)C(=O)O [Isoleucine]
repellent response in wild type, in words [1]: clear repellent responses

repellent response in Tsr-only cells, in words (Tsr): weak repellent responses
SMILES: N[C@@H](Cc1ccccc1)C(=O)O [Phenyalanine, phenylalanine]
repellent response in wild type, in words [1]: no obvious repellent response

SMILES: NCCCC[C@H](N)C(=O)O [Lysine]
FRET response in words ([2]; B. subtilis): did not elicit clear responses

response mediated by Tsr, in words (Tsr): attractant responses | EC50 [1, 4]: < 10 µM | level at which the response saturated (Tar; saturating concentration): ~20 % of the initial activity | response mediated by Tar, in words (Tar): attractant responses
SMILES: N[C@@H](CO)C(=O)O [Serine]
growth inhibition (E. coli): significant growth inhibition

response mediated by Tsr, in words (Tsr): attractant responses | response mediated by Tar, in words (Tar): attractant responses
SMILES: NCC(=O)O [Glycine]

repellent response in Tsr-only cells, in words (Tsr): weak repellent responses
SMILES: N[C@@H](Cc1c[nH]cn1)C(=O)O [Histidine]
FRET response in words ([2]; B. subtilis): lesser maximal activation | repellent response in wild type, in words [1]: no obvious repellent response

EC50 ([2]; Bacillus subtilis): > 1000 µM | repellent response in Tsr-only cells, in words (Tsr): weak repellent responses | EC50 [1, 4]: < 10 µM | response mediated by Tar, in words (Tar): attractant responses
SMILES: N[C@@H](CC(=O)O)C(=O)O [Aspartate]
repellent response in wild type, in words [1]: no obvious repellent response

SMILES: C[C@@H](O)[C@H](N)C(=O)O [Threonine]
attractant response in words ([1]; wild-type E. coli, millimolar concentrations): weak attractant responses
